Source: ChEMBL document CHEMBL1124344, “5-Piperazinylalkyl-2(3H)-oxazolones with neuroleptic activity” (J Med Chem, 1989)

Experiments:
Mus musculus [1] = assay: Inhibition of amphetamine-induced hypermobility in mice following p.o. administration.; type: functional; conditions: po
Method in brief: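 Compounds were given orally to male mice (gum arabic suspension, 10 mL/kg, fasted) in groups of five. Amphetamine 4 mg/kg ip followed 30 min later. After another 10 min, motility was recorded for 15 min with a photocell actophotometer. ED50, by probit analysis, is the dose giving 50% reduction against controls.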

[2] = Lethal dose in mice (LD50) following i.p. dosing; type: toxicity, organism-based; conditions: mouse, in vivo, ip
Method in brief: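 Acute toxicity tested in mice by the intraperitoneal route. LD50 is the dose killing 50% of treated mice, computed by Finney probit analysis; values are approximate.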

Mus musculus [3] = assay: Inhibition of spontaneous motor activity in mice, by administering perorally at a dose of 40 mg/kg; type: functional; conditions: route oral
Method in brief: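 Mice fasted overnight, then dosed orally with compound (weighed as base) suspended in arabic gum, 10 mL/kg, with vehicle controls; 1 h pretreatment for screening tests, 1 or 5 h for others. Groups of five; locomotor activity counted 10 min in photocell activity cage, at least two groups per dose. ED50 = dose giving 50% inhibition versus controls, by probit analysis.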

Rattus norvegicus [4] = assay: Antagonistic activity against apomorphine-induced stereotypy in rats, by administering perorally at a dose of 40 mg/kg; type: functional; conditions: route oral
Method in brief: (§1)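 Male rats fasted overnight and given oral doses in arabic gum suspension (10 mL/kg) 1 h, or 1 and 5 h, before challenge. Apomorphine 3 mg/kg iv, with stereotypy observed 20 min later. ED50 is the dose inhibiting stereotypy in 50% of rats, per Janssen's method. Parenthetical entries give the maximal dose and percent activity.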

Rattus norvegicus [5] = assay: Activity to evoke catalepsy in rats, by administering perorally at a dose of 40 mg/kg; type: functional; conditions: route oral
Method in brief: (§2)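 Rats fasted overnight and given oral doses in arabic gum suspension (10 mL/kg), 1 h before screening or 1 and 5 h before profile testing. Forelegs placed on a horizontal bar 7 cm high, three times at 5-min intervals. Immobility of at least 15 s counts as catalepsy. ED50 is the dose giving catalepsy in 50% of rats, by probit analysis. Parenthetical entries give the maximal dose and percent activity.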

Mus musculus [6] = assay: Inhibition of spontaneous motor activity in mice, by administering perorally; type: functional; conditions: po
Method in brief: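 Mice in groups of five were dosed orally with gum arabic suspensions at 10 mL/kg after an overnight fast, with a vehicle control group. Locomotion was counted for 10 min in a photocell activity cage, in at least two groups per dose. ED50, by probit analysis, is the dose giving 50% inhibition against controls.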

Rattus norvegicus [7] = assay: Antagonistic activity against apomorphine-induced stereotypy in rats, by administering perorally at a dose of 60 mg/kg; type: functional; conditions: route oral; method in brief: as §1
Rattus norvegicus [8] = assay: Activity to evoke catalepsy in rats, by administering perorally at a dose of 60 mg/kg; type: functional; conditions: route oral; method in brief: as §2

| SMILES | ED50 (Mus musculus [1]) | LD50 [2] | inhibition in vivo at 40 mg/kg (Mus musculus [3]) | inhibition in vivo at 40 mg/kg (Rattus norvegicus [4]) | inhibition in vivo at 40 mg/kg (Rattus norvegicus [5]) | ED50 (Mus musculus [6]) | inhibition in vivo at 60 mg/kg (Rattus norvegicus [7]) | inhibition in vivo at 60 mg/kg (Rattus norvegicus [8]) |
| --- | --- | --- | --- | --- | --- | --- | --- | --- |
| Oc1nc(-c2ccc(F)cc2)c(CCN2CCN(c3ccc(Cl)cc3Cl)CC2)o1 | 23.9 mg/kg | 1000 mg/kg | 45% | 0% | 0% | – | – | – |
| Cc1ccccc1N1CCN(CCc2oc(O)nc2-c2ccc(F)cc2)CC1 | 8.6 mg/kg | 250 mg/kg | – | – | – | 6.3 mg/kg | 0% | 0% |
